Screening data from PubChem.
HUVEC inhibit: inhibitors of HUVEC proliferation, primary screen, cell-based, 384-well. CellTiter-Glo luminescence, 72 h; active compounds read low. viability, % at 10 µM (by protocol). hit rate 1.1% among 86,000. AID 648, 2007;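 active = viability at or below 30%; inactive = viability above 30%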;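 also: 100% = median luminescence of DMSO-only cell control wells on each plate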
Ecoli WT expand: growth inhibitors of wild-type E. coli, primary screen, strain BW25113, expanded library, OD600. OD600 absorbance. growth inhibition, % at 100 µM. hit rate 0.15% among 98,000. AID 710, 2007;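 active = growth inhibition above about 50% at one test dose, limit read from the data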;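 also: growth measured after 20 h incubation at 37 °C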
Ecoli tolC: growth inhibitors of E. coli tolC mutant, primary screen, strain BW25113 ΔtolC::kan, 384-well. growth inhibition, % at 10 µM (by protocol). hit rate 2.2% among 65,000. OD615;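 active = growth inhibition at or above a cutoff equal to the mean over every tested compound plus 3 SD, cut at about 60% in these data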;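 also: growth measured after 20 h incubation at 37 °C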
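Doses: one dose of 10 µM final / Material: E. coli BW25113 ΔtolC::kan, tolC deletion mutant strain / Buffer or medium: LB with kanamycin 50 µg/mL / Evaluation: percent growth inhibition / Detection: optical density read at 615 nm / Incubation: 37 °C, 20 h exposure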
Fibroblast inh: antiproliferative effect on LL 47 fibroblasts – human, LL 47 cells, CellTiter-Glo luminescence, primary screen; viability, % at 10 µM; hit rate 1.1% among 85,000; AID 719, 2007; LL 47 human lung fibroblast viability, ATP luminescence; active compounds read low;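 active = viability at or below 50% in the single dose screen; inactive = viability above 50%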;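 also: compound exposure lasted 72 h before the ATP readout; 100% = median luminescence of untreated cell-only wells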
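Test system: LL 47 human lung fibroblasts / Quantity: 1,150 cells in each well / Medium: IMEM growth medium with 15% fetal bovine serum / Incubation: 72 h compound exposure at 37 °C after overnight plating / Detection: CellTiter-Glo luminescence measuring cellular ATP / Read-out: % viability versus median cells-only luminescence / Benchmarks: cell-only wells, no compound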
H69AR inhibit: proliferation blockers of H69AR lung cancer cells, primary screen, cell-based, human, 86K library. AID 598, 2007. hit rate 6% among 85,000. H69AR lung tumor viability, ATP luminescence, 72 h; active compounds read low. viability, % at 10 µM;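 active = viability at or below 40%; inactive = viability above 40%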;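 also: multidrug resistant small cell line overexpressing MRP-1 efflux transporter; 100% = mean luminescence of untreated control wells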
Jurkat viability: cytotoxicity toward Jurkat T cells, primary screen, cytotoxicity control, cell-based, Jurkat E6.1, 60K MLSMR library. Jurkat E6.1 viability, ATP luminescence, 48 h. inhibition, % at 4 µM. hit rate 1.2% among 56,000;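 active = inhibition above the mean inhibition of all tested compounds plus 3 SD, cut at about 28% in these data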
Starred values were filed as active, the others as inactive; . = not tested or not shown. Hits are enriched below; roughly 6.4% of the tested compounds scored in any of these assays.

SMILES	HUVEC inhibit	Ecoli WT expand	Ecoli tolC	Fibroblast inh	H69AR inhibit	Jurkat viability
CCC(C)C(=O)Nc1nc(-c2ccc3c(c2)NC(=O)CO3)cs1 (centres undefined)	70	5	.	104	46	.
Cc1ccc(/C=C/C(O)=C2/C(=O)N(C)C3(C)CC2c2ccccc2O3)cc1 (centres undefined)	.	-3	.	.	.	.
CN(C)c1ccc(C2C=C(c3ccc(Cl)cc3OC(F)F)Nc3ncnn32)cc1 (centres undefined)	57	-10	96*	83	14*	60*
O=C(CS(=O)(=O)c1ccccc1)N1CCCCCC1	88	0	-12	98	103	-1
CN1CCN(Cn2cc(/C=C/C(=O)c3ccccc3)c3ccccc32)CC1	66	4	.	92	12*	.
COc1ccccc1NC(=O)N1CCN(c2ccccn2)CC1	97	6	-7	111	83	2
Cn1cc(C(=O)c2ccc(Cl)cc2Cl)cc1C(=O)N/N=C(\N)COc1cccc(C(F)(F)F)c1	69	-8	.	77	27*	.
CCCCOc1ccc(S(=O)(=O)NC(=O)NCc2ccc(OCCC)cc2)cc1	90	.	.	96	97	.
Cc1ccc(Cl)cc1N1CCN(C(=O)CCS(=O)(=O)c2cccc3nonc23)CC1	77	.	61*	88	73	.
CS(=O)(=O)N(CC(O)Cn1c2ccccc2c2ccccc21)c1ccccc1 (centres undefined)	81	-16	59	89	30*	-2
COc1ccc(OC)c(N(CC(=O)Nc2cccnc2)S(=O)(=O)c2ccc(OC)c(OC)c2)c1	99	-11	-8	96	82	-3
CCOC(=O)C1=C(C)n2c(s/c(=C/c3cccc([N+](=O)[O-])c3)c2=O)=NC1c1ccc(O)c(OC)c1 (centres undefined)	7.4*	-19	.	17*	3.2*	.
COc1ccc2[nH]cc(C(=O)CN3CCN(C(=O)c4ccco4)CC3)c2c1	29*	1	-11	107	79	-5
CCOc1cc(C)c(C(C)C)cc1S(=O)(=O)N1CCN(C)CC1	89	9	5	94	88	-3
C=CCNc1ncnc2c1[nH]c1ccc(C)cc12	79	82*	90*	92	77	22
O=C(CN(C(=O)CCC(=O)Nc1ccccn1)c1ccc2c(c1)OCCO2)NCCc1ccccc1	68	.	4	90	7.0*	-1
CC(C)(C)c1ccc(-c2nnc(SCCC#N)n2C2CCCC2)cc1	101	-10	61*	92	69	-1
CCCn1c(SCC(=O)Nc2ccccc2N2CCCCC2)nc2c1c(=O)n(C)c(=O)n2C	87	-12	65*	87	66	2
CCC(C(=O)O/N=C(\N)c1cccc(C)c1)c1ccccc1 (centres undefined)	89	-3	.	82	7.9*	.
Cc1c(-c2nc(N)nc(Nc3ccccc3F)n2)oc2ccccc12	79	-8	18	78	20*	1
CCOC(=O)Nc1c(C(=O)OC)[nH]c2cc(OC)ccc12	72	.	-8	88	18*	43*
O=C(Cn1c(-c2cncs2)nc2ccccc21)NCCc1ccccc1	101	1	-7	99	18*	3
Cc1cc(C(=O)O)c2ccccc2n1	98	-4	.	101	101	.
CCOC(=O)/C(=N\Nc1ccccc1)S(=O)(=O)c1ccccc1	99	-6	.	97	90	.
COc1ccc(CNC(=O)c2c(O)c3ccccc3n(C)c2=O)cc1OC	90	-11	-13	86	70	-2
SMILES	HUVEC inhibit	Ecoli WT expand	Ecoli tolC	Fibroblast inh	H69AR inhibit	Jurkat viability
COc1ccccc1N/C(N)=N/c1nc(CSc2ccc(C)cc2)cc(=O)[nH]1	59	-8	33	.	23*	9
COc1ccc(S(=O)(=O)N2CCCC2C(=O)Nc2ccc(C)cc2)cc1 (centres undefined)	104	-3	6	105	96	.
CCOC(=O)c1c(NC(=O)c2ccc(-n3cnnn3)cc2)sc2c1CCCC2	36	.	-2	.	2.1*	-2
COc1ccc(N=c2oc3c(OC)cccc3cc2C(=O)NCc2ccco2)cc1OC	56	-22	-14	90	36*	3
Cc1csc2ncc(C(=O)Nc3ccccc3Cl)c(=O)n12	64	.	5	82	29*	4
Nc1c(-c2ccccc2)cnn1-c1cccc([N+](=O)[O-])c1	.	4	.	.	.	.
CCC(C)Oc1nc2ccccc2nc1NS(=O)(=O)c1ccccc1 (centres undefined)	94	-1	.	107	84	.
Cc1cccc(NC(=O)c2ccc(NS(=O)(=O)c3c(C)noc3C)cc2)c1	.	-1	45	.	.	-4
COc1ccc(C(=O)c2c(C(F)(F)F)oc3c2C(=O)c2ccccc2C3=O)cc1	3.2*	-18	.	2.3*	82	.
c1ccc(-n2ncc3c(N4CCN(c5ccccn5)CC4)nc(N4CCOCC4)nc32)cc1	54	.	-41	95	28*	0
O=C(Cn1c(SCC(=O)N2CCc3ccccc3C2)nc2ccccc21)NC1CCCC1	79	-4	.	94	100	.
O=C(NC(Cc1ccccc1)C(=O)O)OCc1ccccc1 (centres undefined)	97	4	-4	.	96	-3
O=C(N1CCN(c2ccccc2F)CC1)C12CC3CC(CC(C3)C1)C2	89	10	89*	91	86	3
CC1=C(C(=O)OCc2ccc3c(c2)OCO3)C(c2ccc(Cl)cc2)NC(=O)N1 (centres undefined)	27*	.	32	53	29*	78*
Cc1ccc(Cn2c(SCc3cccnc3)nc3c2c(=O)n(C)c(=O)n3C)cc1	103	-4	5	92	101	5
CCOc1ccc(S(=O)(=O)NCc2ccncc2)cc1	69	-2	.	106	84	.
O=C1CCCc2nc3nc4ccccc4n3cc21	96	46	93*	96	80	-1
Cc1ccc(/C=C/C(=O)Nc2cc(C)on2)cc1	74	-6	.	84	88	.
C=CCn1c(O)c(C2=c3ccccc3=NC2=O)sc1=Nc1ccc(O)cc1	.	.	100*	.	.	0
CCCCOc1ccc(C(=O)NC)cc1	101	2	-6	100	96	6
Clc1ccccc1-c1nc(-c2cccnc2)no1	92	5	10	98	76	-5
OC1CCCCC1Sc1nc2ccccc2s1 (centres undefined)	110	9	9	101	91	0
O=C(Nc1ccc(Cl)cc1)NC1CCCCC1Cc1ccco1 (centres undefined)	61	9	.	96	6.6*	.
Cc1cc(N2CCN(C/C=C/c3ccccc3)CC2)n2ncnc2n1	106	4	5	97	69	37*
Cc1nnc(SCc2ccc(Cl)cc2Cl)[nH]c1=O	99	4	24	100	102	3
O=C(c1ccc(F)cc1)C(CCCCCC(CN1CCOCC1)C(=O)c1ccc(F)cc1)CN1CCOCC1 (centres undefined)	56	-9	.	89	23*	.
c1ccc(-c2nnc(N3CCN(c4ccccn4)CC3)c3ccccc23)cc1	72	0	28	84	44	20
